Laboratory results taken from ChEMBL document CHEMBL1124749, “Analogues of 1,5-bis(4-amidinophenoxy)pentane (pentamidine) in the treatment of experimental Pneumocystis carinii pneumonia” (J Med Chem, 1990).
Where “and” joins values, the source holds several entries; their conditions need not be identical. Equal entries are not always repeated.

Tests used:
Calf thymus DNA = assay: DNA binding affinity at low ionic strength as change in midpoint; type: nucleic-acid assay; conditions: Bos taurus
Pneumocystis carinii [1] = assay: (§1) Ability to reduce the severity of PCP in immunosuppressed rats after (iv) administration of 10 mg/kg/day; type: functional
How it was run: (§2)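 Male Sprague-Dawley rats (150–200 g, barrier raised) were given corticosteroids to induce PCP. From week 6, groups of eight or more received the compound by single daily iv injection in 0.4 mL saline for 14 days, generally at 10 mg/kg. Rats were killed at the end of week 8. GMS-stained lung sections were scored from 0.5 to 4 (4 = >50% involvement), with saline and pentamidine control groups.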

Rattus norvegicus [2] = assay: as §1; type: functional; how it was run: as §2
Rattus norvegicus [3] = organism: Rattus norvegicus; assay: Ability to reduce the severity of PCP in histologic score (represents scattered cysts,25-50% lung involved with small intense areas of infection); type: functional; how it was run: as §2
Rattus norvegicus [4] = organism: Rattus norvegicus; assay: Ability to reduce the severity of PCP in histologic score (represents >50% lung involved with many intense areas of focal infection); type: functional; how it was run: as §2
Pneumocystis carinii [5] = assay: as §1; type: functional; how it was run: as §2; remark: listed apart in the source
Serine protease 1 [6] = target: T1, Serine protease 1 (Homo sapiens, UniProt P07477); assay: Inhibition of trypsin by amidase assay.
T1 sequence (P07477 whole entry): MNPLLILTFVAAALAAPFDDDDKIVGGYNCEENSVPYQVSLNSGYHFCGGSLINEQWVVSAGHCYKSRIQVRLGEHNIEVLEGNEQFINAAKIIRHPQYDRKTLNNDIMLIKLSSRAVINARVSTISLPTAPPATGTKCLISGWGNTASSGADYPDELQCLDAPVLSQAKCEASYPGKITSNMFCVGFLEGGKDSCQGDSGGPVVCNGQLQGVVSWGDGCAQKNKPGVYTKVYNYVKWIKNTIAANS

Pneumocystis carinii [7] = assay: Ability to reduce the severity of PCP in immunosuppressed rats after (i.v.) administration of 10 mg/kg/day; type: functional; conditions: route intravenous; how it was run: as §2
[8] = Cytotoxicity in […], spleen and kidneys for pathologic changes by light microscopy.++ = most animals survived, with severe distress and marked local toxicity and some systemic toxicity and histopathologic abnormalities; type: tissue-based; conditions: rat
How it was run: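 Male Sprague-Dawley rats (150–200 g), corticosteroid-immunosuppressed to induce PCP; from week 6, single daily iv injection for 14 days, usually 10 mg/kg in 0.4 mL saline (lower if insoluble or toxic); killed end of week 8. Liver, spleen, kidneys examined by light microscopy; daily health observation; toxicity graded 0 to 4+ at 10 mg/kg or highest dose tested.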

[9] = Cytotoxicity in […], spleen and kidneys for pathologic changes by light microscopy.+ = animals survived without observable distress; type: tissue-based; conditions: rat
How it was run: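 In corticosteroid-immunosuppressed rats given 14 daily iv doses for PCP, liver, spleen and kidneys were examined for pathology by light microscopy, and health was recorded daily. Toxicity was graded at 10 mg/kg or the highest dose tested on a scale from 0 (no local, clinical or histologic toxicity) to 4+ (≥50% of animals died).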

Rattus norvegicus [10] = assay: Ability to reduce the severity of PCP in immunosuppressed rats after (iv)administration; not tested in animals, Insoluble; type: functional, organism-based
Serine protease 1 [11] = target: T1, Serine protease 1; assay: Inhibition of trypsin by amidase assay
Rattus norvegicus [12] = assay: Ability to reduce the severity of PCP in immunosuppressed rats after(iv) administration of 10 mg/kg/day; type: functional; conditions: in the assay text read “1.25 mg/kg/day” for “10 mg/kg/day”; how it was run: as §2

SMILES | ΔTm (Calf thymus DNA) [°C] | Ki (Serine protease 1 [6]) [µM] | No. of animals (Pneumocystis carinii [1]) | No. of animals (Pneumocystis carinii [5]) | Toxicity [9] | also measured
Cl.N=C(N)c1ccc(NCCCCCNc2ccc(C(=N)N)cc2[N+](=O)[O-])c([N+](=O)[O-])c1 | 12.7 | 8 |  | 3 |  | No. of animals (Pneumocystis carinii [7]): 2 and 1
Cl.N=C(N)c1ccc(NCCCNc2ccc(C(=N)N)cc2[N+](=O)[O-])c([N+](=O)[O-])c1 | 12.8 | 4.3 |  | 0 |  | No. of animals (Rattus norvegicus [2]): 0; Toxicity [8]: most animals survived, with severe distress and marked local toxicity and some systemic toxicity and histopathologic abnormalities
Cl.N=C(N)c1ccc(NCCCCCNc2ccc(C(=N)N)cc2)cc1 | 11.3 | 1.4 |  | 2 |  | 
Cl.N=C(N)c1ccc(NCCCCNc2ccc(C(=N)N)cc2)cc1 | 10.3 | 1.6 |  | 1 |  | 
Cl.Cl.N=C(N)c1ccc(OCCCCOc2ccc(C(=N)N)cc2[N+](=O)[O-])c([N+](=O)[O-])c1 | 8.5 | 5.4 | 0 | 0 |  | 
Cl.N=C(N)c1ccc(NCCNc2ccc(C(=N)N)cc2N)c(N)c1 | 9.1 | 12.7 | 0 | 0 | animals survived without observable distress | 
Cl.Cl.N=C(N)c1cccc(OCCCCCOc2cccc(C(=N)N)c2)c1 | 6.8 | 3.8 | 4 | 3 | animals survived without observable distress | 
N=C(N)c1ccc(OCCCCCOc2ccc(C(=N)N)cc2Br)c(Br)c1 |  |  |  |  |  | No. of animals (Rattus norvegicus [10]): Insoluble
COc1cc(C(=N)N)ccc1OCCCCOc1ccc(C(=N)N)cc1OC.Cl.Cl | 10.2 |  | 3 | 4 |  | 
Cl.Cl.N=C(N)c1cccc(OCCCOc2cccc(C(=N)N)c2)c1 | 7.6 | 1.1 | 2 | 1 |  | 
Cl.Cl.N=C(N)c1ccc(OCCCCCOc2ccc(C(=N)N)cc2[N+](=O)[O-])c([N+](=O)[O-])c1 | 9.7 | 1 | 0 | 2 |  | 
Cl.Cl.N=C(N)c1ccc(OCCCCCCOc2ccc(C(=N)N)cc2)cc1 | 9.1 | 2.7 | 3 | 3 |  | 
Cl.N=C(N)c1ccc(OCCCCCCOc2ccc(C(=N)N)cc2N)c(N)c1 | 9.5 | 293 |  | 1 |  | No. of animals (Rattus norvegicus [3]): 3; No. of animals (Rattus norvegicus [4]): 0
COc1cc(C(=N)N)ccc1OCCCCCOc1ccc(C(=N)N)cc1OC.Cl.Cl | 12 | 1.3 | 2 | 4 |  | 
Cl.N=C(N)c1ccc(NCCCCCNc2ccc(C(=N)N)cc2N)c(N)c1 | 11 | 4.8 | 3 | 2 | animals survived without observable distress | 
Cl.N=C(N)c1ccc(NCCCNc2ccc(C(=N)N)cc2)cc1 | 11.6 | 1.1 | 5 and 2 | 1 | animals survived without observable distress | No. of animals (Rattus norvegicus [3]): 0; No. of animals (Rattus norvegicus [4]): 0
Cl.Cl.N=C(N)c1ccc(OCCCCOc2ccc(C(=N)N)cc2)cc1 | 8.3 | 1.5 | 8 | 0 | Non-toxic | No. of animals (Pneumocystis carinii [7]): 0
Cl.N=C(N)c1ccc(OCCCCCCOc2ccc(C(=N)N)cc2[N+](=O)[O-])c([N+](=O)[O-])c1 |  |  |  |  |  | No. of animals (Rattus norvegicus [12]): 1
Cl.N=C(N)c1ccc(OCCCCCOc2ccc(C(=N)N)cc2N)c(N)c1 | 10.8 | 1.8 |  | 5 | animals survived without observable distress | No. of animals (Rattus norvegicus [3]): 1; No. of animals (Rattus norvegicus [4]): 0

Further lines, with some results ahead:

ΔTm (Calf thymus DNA) [°C] | Ki (Serine protease 1 [6]) [µM] | SMILES | No. of animals (Pneumocystis carinii [1]) | No. of animals (Pneumocystis carinii [5]) | Toxicity [9] | also measured
13.6 | 5.8 | Cl.Cl.N=C(N)c1ccc(OCCCOc2ccc(C(=N)N)cc2N)c(N)c1 | 2 | 4 |  | No. of animals (Rattus norvegicus [2]): 1; No. of animals (Rattus norvegicus [3]): 0; No. of animals (Rattus norvegicus [4]): 0
10.7 | 2.3 | Cl.N=C(N)c1ccc(OCCCCCOc2ccc(C(=N)N)cc2)cc1 [PENTAMIDINE HYDROCHLORIDE] | 21 | 28 |  | 
10.5 |  | Cl.Cl.N=C(N)c1ccc(OCCCCCOc2ccc(C(=N)N)cc2Cl)c(Cl)c1 | 0 | 0 |  | 
8.9 |  | Cl.Cl.N=C(N)c1ccc(OCCCCOc2ccc(C(=N)N)cc2Cl)c(Cl)c1 |  | 1 |  | No. of animals (Rattus norvegicus [2]; in the assay text read “1.25 mg/kg/day” for “10 mg/kg/day”): 0; No. of animals (Pneumocystis carinii [7]): 2 and 3
8.3 | 5.3 | Cl.N=C(N)c1ccc(NCCCCCCNc2ccc(C(=N)N)cc2N)c(N)c1 | 3 | 1 | animals survived without observable distress | 
10.5 | > 2000 | Cl.c1cc(C2=NCCN2)ccc1OCCCCCOc1ccc(C2=NCCN2)cc1 |  | 3 |  | No. of animals (Rattus norvegicus [3]): 0; No. of animals (Rattus norvegicus [4]): 0
14.7 | 3.3 | Cl.Cl.N=C(N)c1ccc(OCCCOc2ccc(C(=N)N)cc2)cc1 | 3 | 4 | animals survived without observable distress | 
7.3 | 4 | Cl.Cl.N=C(N)c1cccc(OCCCCCCOc2cccc(C(=N)N)c2)c1 | 1 | 4 | animals survived without observable distress | 
10.5 | 11.1 | Cl.N=C(N)c1ccc(NCCCCNc2ccc(C(=N)N)cc2N)c(N)c1 | 0 | 4 | animals survived without observable distress | 
5.4 | 7.3 | N=C(N)c1ccc(OCCOc2ccc(C(=N)N)cc2)cc1 |  |  |  | 
8.8 |  | Cl.N=C(N)c1ccc(OCCOc2ccc(C(=N)N)cc2N)c(N)c1 |  | 4 |  | No. of animals (Rattus norvegicus [3]): 0; No. of animals (Rattus norvegicus [4]): 0; Ki (Serine protease 1 [11]): 5 µM
8.1 | 1.8 | Cl.Cl.N=C(N)c1cccc(OCCCCOc2cccc(C(=N)N)c2)c1 | 2 | 1 |  | 
11 | 10.3 | Cl.N=C(N)c1ccc(NCCCNc2ccc(C(=N)N)cc2N)c(N)c1 | 1 | 4 | animals survived without observable distress | 
9.6 | 9.1 | Cl.N=C(N)c1ccc(OCCCCOc2ccc(C(=N)N)cc2N)c(N)c1 | 2 | 5 |  | No. of animals (Rattus norvegicus [2]): 1; No. of animals (Rattus norvegicus [3]): 0; No. of animals (Rattus norvegicus [4]): 0
16.3 | 1.3 | COc1cc(C(=N)N)ccc1OCCCOc1ccc(C(=N)N)cc1OC.Cl.Cl | 7 | 1 |  | No. of animals (Pneumocystis carinii [7]): 0
